For series [1], the system named is Hepatitis B virus subtype adw2. The series is described as follows: Antiviral activity against Hepatitis B virus subtype adw2 infected in human HuH7 cells assessed as reduction in SHBs level at 2.5 to 10 ug/ml after 2 days by immunoblot method. The series is classed as functional, cell-based. In a few lines: (§1)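 Huh7 cells were transfected with pHBV1.2 (1.2-fold HBV adw2 genome) for 2 days, then exposed to 2.5, 5 or 10 μg/mL for another 2 days. Whole-cell protein was extracted with protease inhibitors. SHBs, HBcAg and HBx were detected by immunoblot, with α-tubulin for comparison.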

Series [2] concerns Huh-7. Briefly: Decrease in ERK1/2 protein expression in human HuH7 cells transfected with pHBV1.2 at 2.5 to 10 ug/ml after 2 days by immunoblot method.
Series [3] concerns Hepatitis B virus. Briefly: Decrease in HBV S promoter activity infected in human HuH7 cells cotransfected with pHBV1.2 at 10 ug/ml after 24 hrs by luciferase reporter gene assay. It counts as cell-based. In a few lines: (§2)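 Huh7 cells were seeded for 24 h, then cotransfected with pHBV1.2, pRLSV40 and a pGL4.17-based Core (nt 1636-1851), S (nt 3114-220), PreS (nt 2438-2855) or X (nt 1071-1357) promoter-luciferase construct for 24 h. Cells were then treated at 10 μg/mL for 24 h and lysates were assayed for luciferase. Mean ± SD, n = 3.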

A short description of series [4]: Effect on AP-2 (unknown origin) promoter activity expressed in human HuH7 cells cotransfected with pHBV1.2 at 10 ug/ml after 24 hrs by luciferase reporter gene assay. The series is classed as cell-based. In a few lines:
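Huh7 seeded in 24-well plates for 24 h. They were cotransfected with pHBV1.2 plus a luciferase reporter carrying the AP-2 (pAP2-Luc) or ISRE (pISRE-Luc) element, at 1 μg/well, and pRLSV40, in serum-free DMEM for 24 h. After a PBS wash, cells were placed in DMEM with 2% FBS and treated with 10 μg/mL. Luciferase was read from lysates; mean ± SD, n = 3.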

The nature of series [5]: Decrease in AP-1 (unknown origin) promoter activity expressed in human HuH7 cells cotransfected with pHBV1.2 at 10 ug/ml after 24 hrs by luciferase reporter gene assay. It counts as cell-based. In a few lines: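 Huh7 cells were seeded for 24 h, then cotransfected with pHBV1.2, pRLSV40 and pAP1-Luc or pNF-κB-Luc responsive-element reporter for 24 h. Cells were treated at 10 μg/mL for 24 h and lysates were assayed for luciferase. Mean ± SD, n = 3, compared with untreated cells.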

Series [6] can be described thus: Cytotoxicity against human HepG2.2.15 cells assessed as reduction in cell viability after 3 days by MTS assay. The following applies: read-out: TC50.
Series [7] concerns Huh-7. The series is described as follows: Decrease in p38 MAPK protein expression in human HuH7 cells transfected with pHBV1.2 at 10 ug/ml after 2 days by immunoblot method relative to control.
Series [8] deals with Transcription factor p65 (Homo sapiens) (UniProt Q04206). Briefly: Decrease in NF-kB p65 phosphorylation in human HuH7 cells transfected with pHBV1.2 at 2.5 ug/ml after 2 days by immunoblot method relative to control. It counts as cell-based. In a few lines: (§3)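 Huh7 cells were transfected with pHBV1.2 for 2 days, then treated at 2.5, 5 or 10 μg/mL for another 2 days. Whole-cell protein was extracted with protease inhibitors. NF-κB p65/p50, phospho-p65, IKKα/β and IκBα/phospho-IκBα were detected by immunoblot. Blots are representative of three experiments.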
Sequence of Transcription factor p65 (Homo sapiens) (Q04206 whole entry): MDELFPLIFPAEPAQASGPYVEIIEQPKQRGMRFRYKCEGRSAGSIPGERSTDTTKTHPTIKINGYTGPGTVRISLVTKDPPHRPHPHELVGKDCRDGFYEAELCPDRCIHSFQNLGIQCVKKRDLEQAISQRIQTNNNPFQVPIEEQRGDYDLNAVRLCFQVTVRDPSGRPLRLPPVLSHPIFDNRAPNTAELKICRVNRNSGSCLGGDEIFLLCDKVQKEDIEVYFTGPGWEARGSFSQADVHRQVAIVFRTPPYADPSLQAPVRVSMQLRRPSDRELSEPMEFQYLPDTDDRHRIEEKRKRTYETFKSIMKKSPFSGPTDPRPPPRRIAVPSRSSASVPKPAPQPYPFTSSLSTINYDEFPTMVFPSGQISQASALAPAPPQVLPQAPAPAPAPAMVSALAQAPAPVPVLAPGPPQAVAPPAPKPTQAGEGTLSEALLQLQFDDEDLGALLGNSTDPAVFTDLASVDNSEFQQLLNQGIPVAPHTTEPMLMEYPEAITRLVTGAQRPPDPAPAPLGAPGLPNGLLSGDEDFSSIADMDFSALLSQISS

Series [9] concerns Huh-7. Briefly: Decrease in IKBalpha protein expression in human HuH7 cells transfected with pHBV1.2 after 2 days by immunoblot method. The series is classed as functional, cell-based. Summed up:
as §3

Series [10] in a line: Antiviral activity against Hepatitis B virus subtype adw2 infected in human HuH7 cells assessed as reduction in HBx level at 5 ug/ml after 2 days by immunoblot method relative to control. It counts as functional. Summed up: as §1
Series [11] relates to Hepatitis B virus subtype adw2. Briefly: Antiviral activity against Hepatitis B virus subtype adw2 infected in human HuH7 cells assessed as reduction in major S/preS RNA level at 2.5 to 10 ug/ml after 2 days by northern blot method. It counts as functional, cell-based. In a few lines:
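After pHBV1.2 transfection of Huh7 cells for 2 days, cells were treated at 2.5, 5 or 10 μg/mL for 2 more days. Total RNA was Northern-blotted with an HBV whole-genome DNA probe. GAPDH served as loading control and β-gal marked transfection efficiency. Bands from three experiments were quantified by densitometry and normalized to GAPDH.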

The subject of series [12] is Hepatitis B virus subtype adw2. The series is described as follows: Antiviral activity against Hepatitis B virus subtype adw2 infected in human HuH7 cells cotransfected with pCMV-p65 assessed as inhibition of viral DNA replication at 10 ug/ml after 2 days by RT-PCR method. The series is classed as functional, cell-based. Summed up: (§4)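 Huh7 cells were cotransfected with pHBV1.2 and, where stated, 0.5 or 2.5 μg pCMV-p65 (or empty vector) for 2 days, then treated at 10 μg/mL for 2 days. In separate wells, HBV-expressing cells received 10 μg/mL with or without anisomycin (10 μM) for 2 days. Secreted viral particles were kit-isolated and HBV DNA was measured by real-time PCR, n = 3.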

The test system of series [13] is Hepatitis B virus subtype adw2. Briefly: Antiviral activity against Hepatitis B virus subtype adw2 infected in human HuH7 cells assessed as inhibition of HBsAg secretion after 3 days by EIA. It counts as functional, cell-based. Summed up: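 HBV-expressing Huh7 cells were given 2.5, 5 or 10 μg/mL for 3 days. HBsAg and HBeAg in the conditioned medium were measured by enzyme immunoassay. Mean ± SD, n = 3, compared with untreated cells.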

The subject of series [14] is Huh-7. The series is described as follows: Decrease in NF-kB p50 protein expression in human HuH7 cells transfected with pHBV1.2 at 5 ug/ml after 2 days by immunoblot method relative to control. The series is classed as functional. In a few lines:
as §3

The subject of series [15] is Huh-7. Briefly: Decrease in IKKbeta protein expression in human HuH7 cells transfected with pHBV1.2 at 2.5 ug/ml after 2 days by immunoblot method relative to control. The series is classed as functional. Summed up: as §3
The test system of series [16] is Huh-7. Briefly: Decrease in NF-kB p50 protein expression in human HuH7 cells transfected with pHBV1.2 at 10 ug/ml after 2 days by immunoblot method relative to control. The series is classed as functional. In a few lines:
as §3

Series [17] relates to Huh-7. The series is described as follows: Decrease in IKBalpha protein expression in human HuH7 cells transfected with pHBV1.2 at 5 ug/ml after 2 days by immunoblot method relative to control. The series is classed as functional. Summed up: as §3
Series [18] can be described thus: Antiviral activity against Hepatitis B virus subtype adw2 infected in human HuH7 cells assessed as inhibition of viral DNA replication by RT-PCR method. It counts as functional, cell-based. The following applies: Huh-7.
The nature of series [19]: Antiviral activity against Hepatitis B virus subtype adw2 infected in human HuH7 cells assessed as reduction in HBcAg level at 5 ug/ml after 2 days by immunoblot method relative to control. It counts as functional. In a few lines: as §1
Series [20] concerns Hepatitis B virus. The series is described as follows: Decrease in HBV preS promoter activity infected in human HuH7 cells cotransfected with pHBV1.2 at 10 ug/ml after 24 hrs by luciferase reporter gene assay. It counts as cell-based. In a few lines: as §2
A short description of series [21]: Selectivity index, ratio of TC50 for human HepG2.2.15 cells to IC50 for Hepatitis B virus subtype adw2 infected in human HuH7 cells assessed as inhibition of viral DNA replication.
A short description of series [22]: Antiviral activity against Hepatitis B virus subtype adw2 infected in human HuH7 cells assessed as inhibition of viral DNA replication at 10 ug/ml after 2 days by RT-PCR method relative to control. It counts as functional. The following applies: Huh-7, 48 h. In a few lines: as §4

pIC50: −log10 of the molar value. Calls of active or inactive are those of the source. The calls are words filed in the database; no cut-off is given here.

`C=C1C[C@@]23CC[C@H]4[C@@](C)(CCC[C@@]4(C)NC(=O)NCCCC)[C@@H]2CC[C@]1(O)C3`: the outcome in [1], in [2], in [3], in series [5], in [11] and in series [20] was Active. Besides, in series [4], the result was inactive. For the same compound, the CC50 at 72 h in series [6] was 972 µM. The “fold change (FC)” value amounted to 0.33 in series [7]; 0.95 in [8]; 0.87 in series [10]; 0.97 in series [14]; 0.99 in [15]; 0.26 in [16]. The “fold change (FC)” value was 0.94 in [17] and 0.81 in series [19]. Moreover, the Activity result in [9] is “Dose-dependent effect”. Also, the inhibition result in series [12] is “inactive”. Besides, the inhibition entry in series [13] was “Dose-dependent effect”. For the same compound, the pIC50 in series [18] was 4.77. Moreover, the selectivity ratio in series [21] turned out to be 57.7. Besides, in [22], the inhibition at 10 µg/mL was found to be 38%.

The values are drawn from ChEMBL document CHEMBL3997773, “Synthesis of C-4-Substituted Steviol Derivatives and Their Inhibitory Effects against Hepatitis B Virus” (J Nat Prod, 2016).
